These results are taken from ChEMBL document CHEMBL1772982, “In vitro and in vivo trypanocidal activity of flavonoids from Delphinium staphisagria against Chagas disease” (J Nat Prod, 2011).

Activity calls are given as the source filed them. Some results are limits rather than exact numbers.

Data set [1] relates to Trypanosoma cruzi. The data set can be described thus: Antitrypanosomal activity against metacyclic forms of Trypanosoma cruzi infected in vero cells assessed as inhibition of infection at IC25 concentration after 12 hrs. It is filed as functional. The essentials:
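Vero cells were seeded at 1 × 10^5 per well on coverslips, grown 2 days, and infected with metacyclic forms at 10:1, with compounds at IC25 present for 12 h at 37 °C. After washing, cultures were grown 10 days. Methanol-fixed, Giemsa-stained cells (>100 per sample) were scored for percent infected and amastigotes per cell. Results are means of four determinations.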

Data set [2] in a line: Selectivity index, ratio of IC50 for african green monkey Vero cells to IC50 for epimastigote form of Trypanosoma cruzi. The class given is toxicity, cell-based. To be noted: Vero cells (versus epimastigote form of Trypanosoma cruzi), read-out: Ratio IC50.
Data set [3] relates to Trypanosoma cruzi. Briefly: Antitrypanosomal activity against epimastigote form of Trypanosoma cruzi assessed as inhibition of parasite growth. The class given is functional, organism-based. The essentials:
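Exponential-phase epimastigotes at 2 × 10^6 parasites/mL were exposed to 1, 10, 25, 50 and 100 μM compound in medium containing 0.01% DMSO. Parasites were counted by hemocytometer at 24, 48 and 72 h.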

Data set [4] has as its system Trypanosoma cruzi. The data set can be described thus: Antitrypanosomal activity against blood trypomastigote forms of Trypanosoma cruzi infected in BALB/c mouse assessed as decrease in parasitemia at 5 mg/kg, ip administered 7 days post infection once daily for 5 days measured after 40 days post infection by […] relative to control. It is filed as functional. The arrangement: scale not given: the % may be the effect or the level left. To be noted: route intraperitoneal. In short, it runs like this:
(§1)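 Female BALB/c mice (6–8 weeks, five per group) were infected ip with 1 × 10^3 bloodstream forms and treated ip in saline on days 7–12 post-infection; controls received vehicle. Every two days, 5 μL tail blood was diluted 1:15 in citrate/lysis buffer (pH 7.2) and parasites counted in a Neubauer chamber. Decrease is relative to the untreated infected group.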

Data set [5] has as its system Trypanosoma cruzi. Briefly: Antitrypanosomal activity against metacyclic forms of Trypanosoma cruzi infected in vero cells assessed as decrease in trypomastigotes at IC25 concentration after 12 hrs. The arrangement: scale not given: the % may be the effect or the level left. It is filed as functional. In short, it runs like this:
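Vero cells were seeded at 1 × 10^5 per well on coverslips, grown 2 days, then infected with metacyclic forms at 10:1. Compounds at IC25 were added at infection for 12 h at 37 °C, 5% CO2, then washed out. Cultures were kept 10 days with medium renewed every 48 h. Trypomastigotes released into the medium were counted.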

Data set [6] relates to Trypanosoma cruzi. Briefly: Antitrypanosomal activity against Trypanosoma cruzi epimastigotes assessed as dilated mitochondria at IC25 concentration after 72 hrs by transmission electron microscopy. It is filed as functional, organism-based. The essentials: (§2)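 Epimastigotes at 5 × 10^6 cells/mL were exposed to test compounds at their IC25 for 72 h. Morphology was assessed by transmission electron microscopy against untreated parasites.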

Data set [7] concerns Trypanosoma cruzi. The data set can be described thus: Antitrypanosomal activity against blood trypomastigote forms of Trypanosoma cruzi infected in BALB/c mouse assessed as decrease in anti-parasite antibodies level at 5 mg/kg, ip administered 7 days post infection once daily for 5 days measured after […] by ELISA relative to control. The class given is functional, organism-based. The arrangement: dose 5 mg/kg. The essentials:
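Female BALB/c mice (6–8 weeks) were infected ip; groups of four received ip treatment days 7–12 post-infection. Sera taken on days 40 and 90 were diluted 1:100 and run in ELISA against excreted Fe-SOD antigen from epimastigotes, read at 490 nm. Cutoff was the mean of negative controls plus 3 SD. The change was taken as absorbance on day 90 minus day 40.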

Data set [8] concerns Trypanosoma cruzi. The data set can be described thus: Antitrypanosomal activity against Trypanosoma cruzi epimastigotes assessed as shrinkage of the protozoa at IC25 concentration after 72 hrs by transmission electron microscopy. It is filed as functional, organism-based. In short, it runs like this: as §2
Data set [9] relates to Trypanosoma cruzi. Briefly: Antitrypanosomal activity against Trypanosoma cruzi epimastigotes assessed as undulating cytoplasm membrane at IC25 concentration after 72 hrs by transmission electron microscopy. The class given is functional, organism-based. The essentials: as §2
The test system of data set [10] is Trypanosoma cruzi. The data set can be described thus: Antitrypanosomal activity against Trypanosoma cruzi epimastigotes assessed as increase in vacuolization at IC25 concentration after 72 hrs by transmission electron microscopy. It is filed as functional, organism-based. In short, it runs like this: as §2
In the next data set the test system is Vero. Briefly: Cytotoxicity against african green monkey Vero cells assessed as cell viability after 72 hrs by FACS analysis. It is filed as cell-based. To be noted: Chlorocebus sabaeus.
The test system of data set [11] is Trypanosoma cruzi. The data set can be described thus: Antitrypanosomal activity against Trypanosoma cruzi epimastigotes assessed as cytoplasmic membrane burst at IC25 concentration after 72 hrs by transmission electron microscopy. It is filed as functional, organism-based. The essentials:
as §2

The subject of data set [12] is Trypanosoma cruzi. Briefly: Antitrypanosomal activity against blood trypomastigote forms of Trypanosoma cruzi infected in BALB/c mouse assessed as decrease in parasitemia at 5 mg/kg, ip administered 7 days post infection once daily for 5 days measured on day 22 post infection by […] relative to control. It is filed as functional, organism-based. The arrangement: dose 5 mg/kg. In short, it runs like this:
as §1

Data set [13] deals with Trypanosoma cruzi. The data set can be described thus: Antitrypanosomal activity against blood trypomastigote forms of Trypanosoma cruzi infected in BALB/c mouse assessed as mouse survival rate at 1 mg/kg, ip administered 7 days postinfection once daily for 5 days. The class given is functional. In short, it runs like this: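 T. cruzi Maracay strain; groups of five female BALB/c mice (6–8 weeks, 25–30 g) infected ip with 1 × 10³ bloodstream forms. Starting day 7 post-infection, ip dosing at 1 mg/kg/day in saline for five consecutive days; infected controls received vehicle. Mortality recorded over the study alongside parasitemia, which was counted every two days from tail blood in a Neubauer chamber.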

A further data set concerns Mus musculus. Briefly: Toxicity in BALB/c mouse assessed as mortality at 5 mg/kg, ip. The class given is organism-based. The arrangement: dose 5 mg/kg, route intraperitoneal. To be noted: in vivo.
Data set [14] has as its system Trypanosoma cruzi. Briefly: Antitrypanosomal activity against Trypanosoma cruzi epimastigotes assessed as star-shaped and wavy cytoplasm membrane at IC25 concentration after 72 hrs by transmission electron microscopy. The class given is functional, organism-based. In short, it runs like this: as §2

Consider `CC(=O)O[C@H]1[C@H](Oc2c(-c3ccc(O)cc3)oc3cc(O)cc(O)c3c2=O)O[C@H](CO)[C@@H](O)[C@@H]1O`, for which the “inhibition (INH)” value in the data set with Trypanosoma cruzi [1] is reported as 88%. Moreover, the selectivity ratio in data set [2] turned out to be 45.2. The IC50 was found to be 6.5 µM in the data set on Trypanosoma cruzi [3] and 294 µM with Vero. Besides, the figures for the Activity in the data set on Trypanosoma cruzi [4], with Trypanosoma cruzi [5] and in the data set on Mus musculus were 23%, 78% and “Non-toxic”, respectively. In addition, the result in the data set with Trypanosoma cruzi [6], in the data set on Trypanosoma cruzi [7], in the data set with Trypanosoma cruzi [8], in the data set with Trypanosoma cruzi [9], in the data set on Trypanosoma cruzi [10] and with Trypanosoma cruzi [11] was Active. Also, the outcome with Trypanosoma cruzi [12] and in the data set on Trypanosoma cruzi [13] was Active.
For `CC(=O)O[C@H]1[C@H](Oc2c(-c3ccc(O)cc3)oc3cc(O[C@@H]4O[C@H](CO)[C@@H](O)[C@H](O)[C@H]4O)cc(O)c3c2=O)O[C@H](CO)[C@@H](O)[C@@H]1O`, the “inhibition (INH)” value with Trypanosoma cruzi [1] worked out at 85%. Further, the selectivity ratio in data set [2] was above 46.1. In addition, the figures for the IC50 in the data set with Trypanosoma cruzi [3] and in the data set with Vero were 21.7 µM and above 1000 µM, respectively. The Activity with Trypanosoma cruzi [4] was 23%; in the data set with Trypanosoma cruzi [5], 77%; with Mus musculus it was “Non-toxic”. The outcome in the data set on Trypanosoma cruzi [7], in the data set on Trypanosoma cruzi [8], with Trypanosoma cruzi [10], with Trypanosoma cruzi [12] and in the data set on Trypanosoma cruzi [13] was Active.
In the case of `CC(=O)O[C@H]1[C@H](Oc2c(-c3ccc(O)c(O)c3)oc3cc(O[C@H]4O[C@H](C)[C@@H](O)[C@H](O)[C@@H]4O)cc(O)c3c2=O)O[C@H](CO)[C@@H](O)[C@@H]1O`, the “inhibition (INH)” value with Trypanosoma cruzi [1] was determined as 65%. Also, in data set [2], the selectivity ratio is above 36.6. In addition, the IC50 with Trypanosoma cruzi [3] is 27.3 µM; in the data set with Vero, above 1000 µM. Also, the Activity is given as 23% with Trypanosoma cruzi [4], 58% in the data set on Trypanosoma cruzi [5] and “Non-toxic” in the data set with Mus musculus. Moreover, the result with Trypanosoma cruzi [7], with Trypanosoma cruzi [8], in the data set on Trypanosoma cruzi [10], with Trypanosoma cruzi [12] and with Trypanosoma cruzi [13] was Active.
Turning to `CC(=O)OC[C@H]1O[C@@H](Oc2c(-c3ccc(OC(C)=O)cc3)oc3cc(OC(C)=O)cc(OC(C)=O)c3c2=O)[C@H](OC(C)=O)[C@@H](OC(C)=O)[C@@H]1OC(C)=O` [ASTRAGALIN HEPTAACETATE], the “inhibition (INH)” value with Trypanosoma cruzi [1] came out at 91%. In [2], the selectivity ratio worked out at 205. The IC50 with Trypanosoma cruzi [3] is 0.8 µM; in the data set with Vero, 164 µM. Further, the figures for the Activity in the data set with Trypanosoma cruzi [4], with Trypanosoma cruzi [5] and with Mus musculus were 23%, 95% and “Non-toxic”, respectively. Moreover, the result in the data set on Trypanosoma cruzi [7], in the data set on Trypanosoma cruzi [8], with Trypanosoma cruzi [10], in the data set with Trypanosoma cruzi [12] and in the data set on Trypanosoma cruzi [13] was Active.
As for `O=c1c(O[C@@H]2O[C@H](CO)[C@@H](O)[C@H](O)[C@H]2O)c(-c2ccc(O)cc2)oc2cc(O)cc(O)c12` [ASTRAGALIN], the “inhibition (INH)” value in the data set on Trypanosoma cruzi [1] stood at 64%. In addition, in data set [2], the selectivity ratio is 11.1. Further, the IC50 with Trypanosoma cruzi [3] worked out at 15.7 µM; with Vero, 174 µM. Moreover, the results for the Activity in the data set with Trypanosoma cruzi [4], in the data set with Trypanosoma cruzi [5] and in the data set with Mus musculus were 23%, 65% and “Non-toxic”, respectively. Also, the result in the data set with Trypanosoma cruzi [7], in the data set with Trypanosoma cruzi [8], with Trypanosoma cruzi [9], in the data set with Trypanosoma cruzi [10], in the data set with Trypanosoma cruzi [11] and in the data set on Trypanosoma cruzi [12] was Active. Also, the result in the data set on Trypanosoma cruzi [13] was Active.
For the compound `O=C(Cn1ccnc1[N+](=O)[O-])NCc1ccccc1` [BENZNIDAZOLE], the “inhibition (INH)” value with Trypanosoma cruzi [1] is on record as 39%. Moreover, in the data set with Trypanosoma cruzi [5], the Activity came out at 37%. Besides, the survival at 1 mg/kg in the data set with Trypanosoma cruzi [13] (route intraperitoneal) stood at 80%.
For the compound `CC(=O)OC[C@H]1O[C@@H](Oc2cc(OC(C)=O)c3c(=O)c(O[C@@H]4O[C@H](COC(C)=O)[C@@H](OC(C)=O)[C@H](OC(C)=O)[C@H]4OC(C)=O)c(-c4ccc(OC(C)=O)cc4)oc3c2)[C@H](OC(C)=O)[C@@H](OC(C)=O)[C@@H]1OC(C)=O` [PAEONOSIDE DECAACETATE], in the data set with Trypanosoma cruzi [1], the “inhibition (INH)” value came to 82%. Also, the selectivity ratio in [2] is above 58.1. Also, the IC50 with Trypanosoma cruzi [3] is 17.2 µM; with Vero, above 1000 µM. Also, the values for the Activity in the data set on Trypanosoma cruzi [4], in the data set on Trypanosoma cruzi [5] and in the data set on Mus musculus were 23%, 85% and “Non-toxic”, respectively. Besides, the outcome in the data set on Trypanosoma cruzi [7], with Trypanosoma cruzi [8], with Trypanosoma cruzi [9], with Trypanosoma cruzi [10], in the data set on Trypanosoma cruzi [11] and with Trypanosoma cruzi [12] was Active. The outcome with Trypanosoma cruzi [13] and in the data set with Trypanosoma cruzi [14] was Active.
With `C[C@H]1O[C@H](Oc2cc(O)c3c(=O)c(O[C@@H]4O[C@H](CO)[C@@H](O)[C@H](O)[C@H]4O)c(-c4ccc(O)c(O)c4)oc3c2)[C@@H](O)[C@@H](O)[C@@H]1O` [PETIOLAROSIDE], the “inhibition (INH)” value with Trypanosoma cruzi [1] was found to be 68%. The selectivity ratio in data set [2] was above 33. Moreover, the IC50 in the data set on Trypanosoma cruzi [3] is 30.3 µM; in the data set with Vero it was above 1000 µM. The Activity was 23% with Trypanosoma cruzi [4], 72% in the data set on Trypanosoma cruzi [5] and “Non-toxic” in the data set with Mus musculus. Moreover, the result in the data set with Trypanosoma cruzi [7], in the data set on Trypanosoma cruzi [8], in the data set on Trypanosoma cruzi [10], with Trypanosoma cruzi [12] and in the data set with Trypanosoma cruzi [13] was Active.
